Converted amounts (≈) assume the structure as drawn. Each block holds one compound with its values, some of them ahead of it.
How the values were obtained:
[1] = biological target: T1, Ribosomal protein S6 kinase beta-1 (Homo sapiens, UniProt P23443); assay: Inhibition of S6K1
[2] = Kinetic solubility of the compound in 50 mM phosphate buffer at pH 6.5; format: physicochemical
CYP3A4 = CYP3A4 (Homo sapiens, UniProt P08684); assay: Inhibition of CYP3A4 at 3 uM by LC/MS/MS analysis; format: ADME
[3] = biological target: Voltage-gated inwardly rectifying potassium channel KCNH2 (Homo sapiens, UniProt Q12809); assay: Displacement of labeled dofetilide from human ERG
CYP1A2 = biological target: T2, CYP1A2 (Homo sapiens, UniProt P05177); assay: Inhibition of CYP1A2 at 3 uM by LC/MS/MS analysis; format: ADME
T2 sequence (P05177 whole entry): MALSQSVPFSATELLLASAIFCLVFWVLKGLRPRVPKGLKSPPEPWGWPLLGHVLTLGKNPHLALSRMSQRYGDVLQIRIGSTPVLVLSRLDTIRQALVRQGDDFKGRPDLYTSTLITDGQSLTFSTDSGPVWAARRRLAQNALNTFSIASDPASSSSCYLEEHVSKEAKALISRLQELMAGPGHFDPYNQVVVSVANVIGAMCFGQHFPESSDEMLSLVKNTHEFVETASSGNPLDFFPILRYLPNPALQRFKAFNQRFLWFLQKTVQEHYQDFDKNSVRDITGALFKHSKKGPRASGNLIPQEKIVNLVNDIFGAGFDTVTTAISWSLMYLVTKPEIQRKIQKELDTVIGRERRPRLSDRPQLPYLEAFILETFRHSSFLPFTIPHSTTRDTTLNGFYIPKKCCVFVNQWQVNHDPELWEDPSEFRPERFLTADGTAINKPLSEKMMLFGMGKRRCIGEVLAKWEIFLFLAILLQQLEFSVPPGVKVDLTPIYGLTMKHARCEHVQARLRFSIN

CYP2D6 = CYP2D6 (Homo sapiens, UniProt P10635); assay: Inhibition of CYP2D6 at 3 uM by LC/MS/MS analysis; format: ADME
[4] = biological target: T1, Ribosomal protein S6 kinase beta-1; assay: Inhibition of S6K1 in ribosomal protein S6 by whole cell assay
[5] = Half life in human liver microsomes at 1 uM by LC/MS/MS analysis; format: ADME, Microsome
Method in brief: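 Test compound incubated with human liver microsomes to measure Phase I metabolic stability. Remaining compound quantified by LC/MS/MS, and stability reported as half-life (T1/2) in minutes.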

CYP2C9 = CYP2C9 (Homo sapiens, UniProt P11712); assay: Inhibition of CYP2C9 at 3 uM by LC/MS/MS analysis; format: ADME
[6] = Half life in human hepatocytes at 1 uM by LC/MS/MS analysis; format: ADME, cell-based, Liver, Hepatocyte
Method in brief: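 Stability measured in intact human hepatocytes, with remaining parent compound quantified by LC/MS/MS. Result expressed as half-life (T1/2) in minutes.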

Voltage-gated inwardly rectifying potassium channel KCNH2, sequence (Q12809 whole entry): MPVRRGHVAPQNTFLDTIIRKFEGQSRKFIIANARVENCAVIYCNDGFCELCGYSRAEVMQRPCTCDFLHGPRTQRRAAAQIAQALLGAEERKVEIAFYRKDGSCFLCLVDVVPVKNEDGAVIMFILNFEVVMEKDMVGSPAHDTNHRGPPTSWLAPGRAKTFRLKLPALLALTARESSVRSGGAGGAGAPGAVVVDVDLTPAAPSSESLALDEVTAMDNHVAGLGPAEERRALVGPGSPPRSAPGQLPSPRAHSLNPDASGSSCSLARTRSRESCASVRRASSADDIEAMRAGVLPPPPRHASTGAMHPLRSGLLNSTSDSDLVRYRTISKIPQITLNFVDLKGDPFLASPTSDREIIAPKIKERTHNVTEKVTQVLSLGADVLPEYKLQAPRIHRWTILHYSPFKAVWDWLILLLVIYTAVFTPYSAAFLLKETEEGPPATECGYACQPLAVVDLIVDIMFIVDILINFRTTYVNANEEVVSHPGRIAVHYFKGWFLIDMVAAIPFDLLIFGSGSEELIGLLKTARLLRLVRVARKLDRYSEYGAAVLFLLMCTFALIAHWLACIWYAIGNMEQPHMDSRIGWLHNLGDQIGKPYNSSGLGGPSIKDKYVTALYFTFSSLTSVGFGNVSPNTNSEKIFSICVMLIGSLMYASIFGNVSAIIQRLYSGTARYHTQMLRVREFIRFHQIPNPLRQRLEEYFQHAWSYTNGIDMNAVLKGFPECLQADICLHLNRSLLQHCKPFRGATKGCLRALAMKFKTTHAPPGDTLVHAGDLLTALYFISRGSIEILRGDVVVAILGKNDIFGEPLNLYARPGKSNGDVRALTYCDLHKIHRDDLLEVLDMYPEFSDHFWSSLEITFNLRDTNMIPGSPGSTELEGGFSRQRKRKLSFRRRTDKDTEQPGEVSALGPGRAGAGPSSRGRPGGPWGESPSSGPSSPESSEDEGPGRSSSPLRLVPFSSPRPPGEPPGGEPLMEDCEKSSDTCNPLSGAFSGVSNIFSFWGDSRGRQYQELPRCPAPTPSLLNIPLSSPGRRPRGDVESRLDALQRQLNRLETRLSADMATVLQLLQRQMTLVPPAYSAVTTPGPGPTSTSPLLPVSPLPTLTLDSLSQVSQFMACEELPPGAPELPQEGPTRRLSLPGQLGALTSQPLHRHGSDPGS
T1 sequence (P23443 whole entry): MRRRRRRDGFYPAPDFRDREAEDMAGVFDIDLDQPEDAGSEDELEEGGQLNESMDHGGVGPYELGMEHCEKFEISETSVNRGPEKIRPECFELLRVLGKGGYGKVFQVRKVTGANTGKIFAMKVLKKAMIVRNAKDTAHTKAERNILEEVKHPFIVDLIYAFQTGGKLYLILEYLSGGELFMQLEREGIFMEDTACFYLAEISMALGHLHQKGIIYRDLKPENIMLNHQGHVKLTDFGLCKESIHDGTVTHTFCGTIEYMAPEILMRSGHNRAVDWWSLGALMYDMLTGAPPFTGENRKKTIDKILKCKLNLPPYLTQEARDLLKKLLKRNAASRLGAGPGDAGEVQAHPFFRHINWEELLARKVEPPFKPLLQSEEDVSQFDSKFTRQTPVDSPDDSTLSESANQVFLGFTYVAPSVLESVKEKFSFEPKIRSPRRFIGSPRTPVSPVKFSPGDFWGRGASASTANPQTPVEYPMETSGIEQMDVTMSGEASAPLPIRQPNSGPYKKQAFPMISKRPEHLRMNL
CYP2C9, sequence (P11712 whole entry): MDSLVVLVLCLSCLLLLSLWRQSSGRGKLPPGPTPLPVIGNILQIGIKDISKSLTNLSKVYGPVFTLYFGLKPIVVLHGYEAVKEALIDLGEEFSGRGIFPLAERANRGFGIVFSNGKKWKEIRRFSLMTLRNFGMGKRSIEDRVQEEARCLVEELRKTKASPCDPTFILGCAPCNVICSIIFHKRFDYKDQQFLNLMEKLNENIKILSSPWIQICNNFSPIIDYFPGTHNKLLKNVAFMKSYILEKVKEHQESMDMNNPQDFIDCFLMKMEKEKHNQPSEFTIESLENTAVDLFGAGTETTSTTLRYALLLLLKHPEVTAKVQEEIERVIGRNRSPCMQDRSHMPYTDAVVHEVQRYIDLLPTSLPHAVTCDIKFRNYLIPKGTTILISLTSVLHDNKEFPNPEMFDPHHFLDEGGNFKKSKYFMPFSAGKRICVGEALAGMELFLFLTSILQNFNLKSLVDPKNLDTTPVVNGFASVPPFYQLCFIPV
CYP2D6, sequence (P10635 whole entry): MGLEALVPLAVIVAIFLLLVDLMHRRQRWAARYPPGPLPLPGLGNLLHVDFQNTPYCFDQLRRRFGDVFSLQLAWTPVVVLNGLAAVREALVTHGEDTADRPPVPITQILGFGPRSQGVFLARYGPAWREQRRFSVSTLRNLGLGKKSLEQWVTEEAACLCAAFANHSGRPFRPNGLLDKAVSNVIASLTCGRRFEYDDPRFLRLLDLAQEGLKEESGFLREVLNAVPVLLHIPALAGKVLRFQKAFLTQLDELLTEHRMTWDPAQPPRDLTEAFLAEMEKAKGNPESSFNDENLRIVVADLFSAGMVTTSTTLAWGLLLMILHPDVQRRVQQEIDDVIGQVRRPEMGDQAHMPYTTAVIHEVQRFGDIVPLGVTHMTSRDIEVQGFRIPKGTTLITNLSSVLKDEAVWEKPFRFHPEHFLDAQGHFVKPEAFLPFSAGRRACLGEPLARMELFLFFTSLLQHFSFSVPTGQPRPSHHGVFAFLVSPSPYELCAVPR
CYP3A4, sequence (P08684 whole entry): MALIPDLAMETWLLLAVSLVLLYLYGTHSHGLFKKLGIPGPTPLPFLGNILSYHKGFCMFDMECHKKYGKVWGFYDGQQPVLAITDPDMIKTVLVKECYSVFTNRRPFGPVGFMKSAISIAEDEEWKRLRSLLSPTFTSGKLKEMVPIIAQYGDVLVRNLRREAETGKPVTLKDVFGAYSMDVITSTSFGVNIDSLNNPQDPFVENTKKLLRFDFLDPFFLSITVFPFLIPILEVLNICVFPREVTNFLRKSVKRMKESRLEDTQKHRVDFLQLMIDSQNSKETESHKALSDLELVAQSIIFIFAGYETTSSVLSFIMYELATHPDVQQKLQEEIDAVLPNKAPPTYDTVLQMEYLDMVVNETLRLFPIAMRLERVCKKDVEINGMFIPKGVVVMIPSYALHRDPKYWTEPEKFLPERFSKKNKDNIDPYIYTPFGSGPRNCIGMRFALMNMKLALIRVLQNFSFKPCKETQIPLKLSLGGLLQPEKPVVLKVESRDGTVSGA

SMILES: CC(C)(C)c1cc(C(=O)NCCO)c(NC(=O)Nc2ccc3[nH]ncc3c2)s1
solubility kinetic [2]: 41 µg/mL (≈ 102 µM) | IC50 [1]: 19 nM | inhibition at 3 µM (CYP3A4): 0% | inhibition (INH) [3]: 0% | inhibition at 3 µM (CYP1A2): 52% | inhibition at 3 µM (CYP2D6): 9% | half-life at 1 µM [5]: > 2 h | inhibition at 3 µM (CYP2C9): 30% | half-life at 1 µM [6]: 4.38 h

SMILES: C[C@H](O)c1cc(C(=O)NCCN(C)C)c(NC(=O)Nc2ccc3[nH]ncc3c2)s1
IC50 [1]: 379 nM

SMILES: C[C@@H](O)c1cc(C(=O)NCCN(C)C)c(NC(=O)Nc2ccc3[nH]ncc3c2)s1
IC50 [1]: 196 nM

SMILES: CC(C)(C)c1cc(C(=O)NCc2ccccc2)c(NC(=O)Nc2ccc3[nH]ncc3c2)s1
IC50 [1]: 201 nM

SMILES: CC(C)(C)c1cc(C(=O)N2CCS(=O)(=O)CC2)c(NC(=O)Nc2ccc(Oc3ccccc3F)cc2)s1
IC50 [1]: > 20000 nM

SMILES: CC(C)(C)c1cc(C(=O)N2CCS(=O)(=O)CC2)c(NC(=O)Nc2ccc(Oc3ccccc3)cc2)s1
IC50 [1]: > 20000 nM

SMILES: CCc1cc(C(=O)NCCN(C)C)c(NC(=O)Nc2ccc3[nH]ncc3c2)s1
IC50 [1]: 62 nM

SMILES: CC(C)(C)c1ccc(NC(=O)Nc2ccc3[nH]ncc3c2)s1
solubility kinetic [2]: 7 µg/mL (≈ 22.3 µM) | IC50 [1]: 19 nM | inhibition at 3 µM (CYP3A4): 4% | inhibition (INH) [3]: 0% | inhibition at 3 µM (CYP1A2): 36% | inhibition at 3 µM (CYP2D6): 20% | half-life at 1 µM [5]: 0.917 h | inhibition at 3 µM (CYP2C9): 52%

SMILES: CN(C)CCNC(=O)c1cc(C(C)(C)C)sc1NC(=O)Nc1ccc2[nH]ncc2c1
solubility kinetic [2]: 171 µg/mL (≈ 399 µM) | IC50 [1]: 15 nM | inhibition at 3 µM (CYP3A4): 0% | inhibition (INH) [3]: 28% | inhibition at 3 µM (CYP1A2): 18% | inhibition at 3 µM (CYP2D6): 7% | IC50 [4]: 521 nM | half-life at 1 µM [5]: 0.633 h | inhibition at 3 µM (CYP2C9): 0% | half-life at 1 µM [6]: 2.08 h

SMILES: CN(C)CCNC(=O)c1cc(-c2ccccc2)sc1NC(=O)Nc1ccc2[nH]ncc2c1
IC50 [1]: 1900 nM

Second part, led by results:

IC50 [1]: > 20000 nM
SMILES: CC(C)(C)c1cc(C(=O)N2CCS(=O)(=O)CC2)c(NC(=O)Nc2ccc(Oc3ccncc3)cc2)s1

solubility kinetic [2]: 10 µg/mL (≈ 25.2 µM) | IC50 [1]: 10 nM | inhibition at 3 µM (CYP3A4): 11% | inhibition at 3 µM (CYP1A2): 40% | inhibition at 3 µM (CYP2D6): 12% | IC50 [4]: 685 nM | half-life at 1 µM [5]: > 2 h | inhibition at 3 µM (CYP2C9): 11% | half-life at 1 µM [6]: 2.3 h
SMILES: CC(C)(C)c1cc(C(=O)NC2CC2)c(NC(=O)Nc2ccc3[nH]ncc3c2)s1
inhibition (INH) [3]: 0%

IC50 [1]: > 20000 nM
SMILES: COc1ccccc1Oc1ccc(NC(=O)Nc2sc(C(C)(C)C)cc2C(=O)N2CCS(=O)(=O)CC2)cc1

IC50 [1]: 34 nM
SMILES: CC(C)(C)c1cc(C(=O)N2CCS(=O)(=O)CC2)c(NC(=O)Nc2ccc3[nH]ncc3c2)s1

IC50 [1]: 9000 nM
SMILES: CC(C)(C)c1cc(C(=O)N2CCS(=O)(=O)CC2)c(NC(=O)Nc2ccc(Oc3cccnc3)cc2)s1

solubility kinetic [2]: 10 µg/mL (≈ 24.1 µM) | IC50 [1]: 7 nM | inhibition at 3 µM (CYP3A4): 2% | inhibition at 3 µM (CYP1A2): 45% | inhibition at 3 µM (CYP2D6): 0% | half-life at 1 µM [5]: > 2 h | inhibition at 3 µM (CYP2C9): 14% | half-life at 1 µM [6]: 6.12 h
SMILES: COCCNC(=O)c1cc(C(C)(C)C)sc1NC(=O)Nc1ccc2[nH]ncc2c1
inhibition (INH) [3]: 0%

IC50 [1]: 29 nM
SMILES: CC(C)c1cc(C(=O)NCCN(C)C)c(NC(=O)Nc2ccc3[nH]ncc3c2)s1

IC50 [1]: > 20000 nM
SMILES: CC(C)(C)c1cc(C(=O)N2CCS(=O)(=O)CC2)c(NC(=O)Nc2ccc3oc4cccnc4c3c2)s1

IC50 [1]: 70 nM
SMILES: CN(C)CCNC(=O)c1cc(C2CC2)sc1NC(=O)Nc1ccc2[nH]ncc2c1

IC50 [1]: 191 nM
SMILES: CC(C)(C)c1cc(C(=O)NCc2ccccc2F)c(NC(=O)Nc2ccc3[nH]ncc3c2)s1

IC50 [1]: 4000 nM
SMILES: Cc1c(O)cccc1NC(=O)Nc1sc(C(C)(C)C)cc1C(=O)N1CCS(=O)(=O)CC1

IC50 [1]: 223 nM
SMILES: Cc1cc(C(=O)NCCN(C)C)c(NC(=O)Nc2ccc3[nH]ncc3c2)s1

IC50 [1]: 207 nM
SMILES: CC(C)(C)c1cc(C(=O)N2CCOCC2)c(NC(=O)Nc2ccc3[nH]ncc3c2)s1
